We go through ten compounds from ChEMBL document CHEMBL4118142, “Novel amidrazone derivatives: Design, synthesis and activity evaluation” (Bioorg Med Chem, 2018).

The source made the active and inactive calls. No cut-off for these calls is given here.

Data set [1] in a line: Cytotoxicity against rat articular chondrocytes assessed as decrease in cell viability at 1.563 to 25 uM after 24 hrs by MTT assay. In outline: (§1)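 Primary rat articular chondrocytes were seeded at 5 × 10^3 cells/well and incubated 24 h in DMEM with 10% FBS. They were then exposed to compound for 24 h. MTT (5 mg/mL stock) was added for 4 h at 37 °C, formazan was dissolved in DMSO, and OD was read at 492 nm against a cell-free blank. Run in triplicate, three independent experiments, means ± SE.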
Background: Tetrazolium assays rely on reduction of a dye to a coloured formazan, in cell work by metabolically active cells.

Data set [2] concerns the target T1, Acid-sensing ion channel 1 (Rattus norvegicus) (UniProt P55926).
T1 sequence (whole entry): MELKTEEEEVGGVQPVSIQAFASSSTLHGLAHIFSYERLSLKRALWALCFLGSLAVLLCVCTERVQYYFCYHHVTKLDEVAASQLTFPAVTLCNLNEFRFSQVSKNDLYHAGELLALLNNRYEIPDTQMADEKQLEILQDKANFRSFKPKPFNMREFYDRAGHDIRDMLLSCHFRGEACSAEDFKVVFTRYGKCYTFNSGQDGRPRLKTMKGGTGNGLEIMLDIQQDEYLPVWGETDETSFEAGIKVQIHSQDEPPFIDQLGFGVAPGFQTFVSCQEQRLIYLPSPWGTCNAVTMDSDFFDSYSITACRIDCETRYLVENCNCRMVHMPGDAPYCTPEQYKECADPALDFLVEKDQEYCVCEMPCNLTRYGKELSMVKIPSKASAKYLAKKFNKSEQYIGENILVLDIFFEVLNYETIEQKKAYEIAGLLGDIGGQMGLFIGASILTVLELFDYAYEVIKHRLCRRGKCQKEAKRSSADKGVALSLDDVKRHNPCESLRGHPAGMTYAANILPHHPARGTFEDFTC
Briefly: Inhibition of acid-induced ASIC1a protein expression in rat articular chondrocytes at 1.563 to 25 uM pretreated for 24 hrs followed by acid medium stimulation at pH 6 for 3 hrs by Western blot analysis. Type of data set: cell-based. In outline: (§2)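 Primary rat articular chondrocytes in DMEM/10% FBS at 37 °C, 5% CO2 were pretreated with compound for 24 h, then stimulated with acidic medium (pH 6.0) for 3 h. Cells kept at pH 7.4 served as control. Cells were PBS-washed and lysed, and ASIC1a was measured by Western blot with β-actin as internal control. Mean ± SD of three independent experiments.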
A general note: Immunoblotting shows a protein as a band on a membrane.

Data set [3] deals with T1, Acid-sensing ion channel 1 (Rattus norvegicus). Briefly: Inhibition of ASIC1a in rat articular chondrocytes assessed as decrease in acid-induced intracellular calcium level at 25 uM pretreated with compound followed by acid medium stimulation in presence of voltage gated calcium channel inhibitor nimodipine after 24 hrs by Fluo-3AM dye based laser scanning confocal microscopy relative to control. Type of data set: cell-based. In outline: (§3)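 Primary rat articular chondrocytes (1 × 10^5 cells) were grown 24 h, then loaded with 10 μM Fluo-3-AM plus 0.02% Pluronic F-127 for 30 min at 37 °C and washed. Nimodipine (5 μM) was present in the extracellular fluid. Cells were perfused with D-Hank's containing compound, then with Hank's solution at pH 6.0. Confocal fluorescence (ex 488, em 525 nm) was imaged up to 5 min. Result reported as % inhibition of Ca2+ fluorescence intensity.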
(In general: A change in cytosolic calcium serves as a functional read-out for many receptors and channels.)

In data set [4] the target is T2, Acid-sensing ion channel 1 (Rattus norvegicus, UniProt P55926).
T2 sequence (P55926 whole entry): T1 sequence (whole entry)
Briefly: Inhibition of ASIC1 in Sprague-Dawley rat articular chondrocytes assessed as decrease in acid-induced intracellular calcium level by Fluo-3AM dye based laser scanning confocal microscopy. The data set is classed as cell-based. In a few lines:
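Primary rat articular chondrocytes were seeded at 1 × 10^5 cells and used after 24 h. Cells were loaded with 10 µM Fluo-3-AM plus 0.02% Pluronic F-127 for 30 min at 37 °C, washed, and kept with 5 µM nimodipine in the extracellular fluid. They were perfused with D-Hank's, then compound, then pH 6.0 Hank's. Confocal readout at ex 488/em 525 nm over 5 min gave the fluorescence-intensity inhibition rate.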

A short description of data set [5]: Cytotoxicity against rat articular chondrocytes assessed as decrease in cell viability at 50 uM after 24 hrs by MTT assay. In outline:
as §1

Data set [6] has as its target T1, Acid-sensing ion channel 1 (Rattus norvegicus). Briefly: Inhibition of acid-induced ASIC1a protein expression in rat articular chondrocytes at 3.125 to 50 uM pretreated for 24 hrs followed by acid medium stimulation at pH 6 for 3 hrs by Western blot analysis. The data set is classed as cell-based. In a few lines:
as §2

Data set [7] has the same target. Briefly: Inhibition of ASIC1a in rat articular chondrocytes assessed as decrease in acid-induced intracellular calcium level at 50 uM pretreated with compound followed by acid medium stimulation in presence of voltage gated calcium channel inhibitor nimodipine after 24 hrs by Fluo-3AM dye based laser scanning confocal microscopy relative to control. The data set is classed as cell-based. In outline: as §3

Data set [8] can be described thus: Cytotoxicity against rat articular chondrocytes assessed as decrease in cell viability at 3.125 to 25 uM after 24 hrs by MTT assay. In outline:
as §1

Data set [9] deals with T2, Acid-sensing ion channel 1. Briefly: Inhibition of ASIC1a in rat dorsal root ganglion neurons assessed as reduction in peak current preincubated for 120 secs followed by acid medium stimulation at pH 5.5 for 3 secs by automated patch clamp electrophysiology assay.

`N=C(NN)c1ccc2cc(/C=C/c3ccc(F)cc3)ccc2c1`: in data set [1], the Activity entry was “Non-Toxic”. Besides, in [2], the “inhibition of ASIC1a protein expression (active/not active)” value (“inhibition … (active/not active)” below) was “inactive”.

A word on the inhibition: it is the relative decrease from the control value, in per cent. Regarding `N=C(NN)c1ccc2cc(/C=C/c3ccccc3)ccc2c1`, the Activity entry in data set [1] is given as “Non-Toxic”. Moreover, in data set [2], the “inhibition … (active/not active)” value is “Active”. The inhibition in data set [3] worked out at 33.4%.

A word on the IC50: it is the point on the concentration scale where inhibition reaches its midpoint. Regarding `N=C(N)NC(=O)c1nc(Cl)c(N)nc1N` [AMILORIDE], the IC50 in data set [4] is 30.2 µM.

On to `N=C(NN)c1ccc2cc(/C=C/c3cccc(F)c3)ccc2c1`, for which the Activity result in data set [1] is “Non-Toxic”. Further, in data set [2], the “inhibition … (active/not active)” value is “Active”.

In the case of `Cc1ccc(/C=C/c2ccc3cc(C(=N)NN)ccc3c2)cc1`, in data set [5], the Activity result is given as “Toxic”. For the same compound, in data set [6], the inhibition result is “Active”. In [7], the inhibition turned out to be 63.2%.

Turning to `N=C(NN)c1ccc2cc(/C=C/c3ccc(Cl)cc3)ccc2c1`, the Activity result in data set [8] was “Non-Toxic”. In data set [6], the inhibition result was “Active”. Besides, in [7], the inhibition was 20.8%.

Regarding `N=C(NN)c1ccc2cc(/C=C/c3cccc(Cl)c3)ccc2c1`, the Activity entry in [1] was “Non-Toxic”. In data set [2], the “inhibition … (active/not active)” value was “Active”. Further, in [3], the inhibition was 59.5%.

As for `N=C(NN)c1ccc2cc(/C=C/c3ccccc3F)ccc2c1`, the Activity result in [1] is “Non-Toxic”. In data set [2], the “inhibition … (active/not active)” value is “Active”. Besides, the inhibition in data set [3] came to 52.1%.

Regarding `COc1ccc(/C=C/c2ccc3cc(C(=N)NN)ccc3c2)cc1`, the Activity result in data set [8] is “Non-Toxic”. The inhibition result in [6] was “Active”. In addition, the inhibition in data set [3] was found to be 68.9%.

On to `CC(C)C1c2cc(C3CC3c3ccc4cc(C(=N)N)ccc4c3)ccc2CCN1C` (centres undefined), for which the IC50 in [9] was found to be 2 µM.
